Assay results reported in publication PMC7113852 (Antiviral Research, 2018).
Like-named read-outs stand apart in the source and are kept apart here.

Assays:
in vitro [1] = settings: human
[2] = tested on: RVFV (rRVFVΔNSs::Katushka); experiment: microbe, parasite or virus in culture; type: cell-based, Rift Valley fever virus
ZIKV FB-GWUH-2016 strain [3] = experiment: ZIKV titer from compound-treated RPE cells, plaque assay on Vero-E6 cells; type: cell-based, Zika virus; settings: for antiviral activity in repeat experiments: repeated CTG, CTxG and virus titration; for EC50: Zika virus, read-out: EC50 other
Procedure, shortened: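 Medium for ZIKV infection: DMEM-F12 with 2% FBS, 2 mM L-glutamine, 0.25% sodium bicarbonate and 50 U/ml PenStrep, applied after 24 h growth of ~4 × 10^4 RPE cells/well. Test compound added in seven three-fold dilutions from 30 μM; infection at MOI 1. Media harvested at cytopathic effect (typically 24–72 hpi), serially diluted in PBS, plaque-titrated on Vero-E6 (PFU/ml). EC50 from variable-slope non-linear regression or Hill fit.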

in vitro [4] = settings: human; remark: listed apart in the source
ZIKV FB-GWUH-2016 strain [5] = experiment: Viability and death of ZIKV-infected RPE cells; type: cell-based, Zika virus; settings: for SI (minimal selectivity index, CC50/EC50): ZIKV, RPE cells; for EC50: Zika virus, RPE
CHIKV-2SG-NanoLuc [6] = experiment: microbe, parasite or virus in culture; type: cell-based, Chikungunya virus
CHIKV-2SG-NanoLuc [7] = experiment: microbe, parasite or virus in culture; type: cell-based, Chikungunya virus; settings: for EC50: Chikungunya virus, RPE
EV1 [8] = experiment: microbe, parasite or virus in culture; type: cell-based, Echovirus 1
EV1 [9] = experiment: microbe, parasite or virus in culture; type: cell-based, Echovirus 1; settings: for EC50: read-out: EC50 other
HIV-1 = HIV-1 infection of TZM-bl cells, firefly luciferase under HIV-1 LTR promoter; type: cell-based, Human immunodeficiency virus 1
in vitro [10] = settings: human; remark: listed apart in the source
[11] = tested on: FLUAV (influenza A/WSN/33(H1N1) virus); experiment: microbe, parasite or virus in culture; type: cell-based; settings: for EC50: Influenza A virus, H1N1|WSN, RPE
[12] = tested on: FLUAV (influenza A/WSN/33(H1N1) virus); experiment: microbe, parasite or virus in culture; type: cell-based
HSV-1 [13] = experiment: HSV-1 titer from compound-treated RPE cells, plaque assay on Vero-E6 cells; type: cell-based, Herpes simplex virus 1; settings: HSV-1, RPE cells; repeated CTG, CTxG and virus titration
Procedure, shortened: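 RPE cells (~4 × 10^4/well) grown 24 h, then switched to DMEM-F12 with 0.2% BSA, 2 mM L-glutamine, 0.35% NaHCO3 and 1 μg/mL TPCK-trypsin. Three-fold dilutions of test compound (seven concentrations from 30 μM); HSV-1 infection at MOI 1. Supernatants collected at cytopathic effect (typically 24–72 hpi), serially diluted in PBS, plaqued on Vero-E6 under overlay, fixed; titers as PFU/ml.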

HSV-1 [14] = experiment: Viability and death of HSV-1-infected RPE cells; type: cell-based, Herpes simplex virus 1
[15] = Enterovirus B, RPE, read-out: EC50 CTxG

Structure (SMILES)	antiviral activity in repeat experiments (ZIKV FB-GWUH-2016 strain [3]; ZIKV, RPE cells)	CC50 (in vitro [4]; CC50 CTG) [µM]	CC50 (in vitro [4]; CC50 CTxG) [µM]	SI (minimal selectivity index, CC50/EC50) (ZIKV FB-GWUH-2016 strain [5])	EC50 (ZIKV FB-GWUH-2016 strain [5]; read-out: EC50 CTG) [µM]	EC50 (ZIKV FB-GWUH-2016 strain [5]; read-out: EC50 CTxG) [µM]	antiviral activity in repeat experiments (EV1 [9])	other results
Nc1ncn([C@@H]2O[C@H](CO)[C@@H](O)[C@H]2O)c(=O)n1 [Azacitidine]	–	–	–	–	–	–	–	CC50 (in vitro [1]): > 100 µM; SI (minimal selectivity index, CC50/EC50) [2]: >9; screen hit against RVFV [2]: identified; EC50 ([2]; Rift Valley fever virus, A549, read-out: EC50 other): 11.4 µM
Nc1ncnc2c([C@@H]3N[C@H](CO)[C@@H](O)[C@H]3O)c[nH]c12 [BCX4430]	confirmed antiviral activity	> 30	> 30	>2	18.5	2.96	–	EC50 (ZIKV FB-GWUH-2016 strain [3]): 13.1 µM
CCN(CC)CCCC(C)Nc1ccnc2cc(Cl)ccc12 (centres unmarked) [Chloroquine]	confirmed antiviral activity	> 30	> 30	>4	7.25	–	–	antiviral activity in repeat experiments (CHIKV-2SG-NanoLuc [6]): confirmed antiviral activity; EC50 (CHIKV-2SG-NanoLuc [6]; Chikungunya virus, RPE, read-out: EC50 other): 16.8 µM; SI (minimal selectivity index, CC50/EC50) (CHIKV-2SG-NanoLuc [7]; CHIKV, RPE cells): >2; EC50 (CHIKV-2SG-NanoLuc [7]; read-out: EC50 CTG): 12.8 µM; EC50 (CHIKV-2SG-NanoLuc [7]; read-out: EC50 CTxG): 9.15 µM
CN[C@H]1C(=O)N[C@@H]2Cc3ccc(cc3)Oc3cc4cc(c3O[C@@H]3O[C@H](C(=O)O)[C@@H](O)[C@H](O)[C@H]3NC(=O)CCCCCCCCC(C)C)Oc3ccc(cc3Cl)[C@@H](O)[C@@H]3NC(=O)[C@H](NC(=O)[C@@H]4NC(=O)[C@@H](NC2=O)c2cc(cc(O)c2Cl)Oc2cc1ccc2O)c1ccc(O)c(c1)-c1c(O[C@H]2O[C@H](CO)[C@@H](O)[C@H](O)[C@@H]2O)cc(O)cc1[C@@H](C(=O)NCCCN(C)C)NC3=O [Dalbavancin]	–	–	–	–	–	–	confirmed antiviral activity	EC50 (EV1 [8]; read-out: EC50 CTG): 3.23 µM; EC50 (EV1 [8]; read-out: EC50 CTxG): 18.7 µM; production of infectious virus particles (EV1 [9]): lowered production of infectious virus particles; EC50 (EV1 [9]): 9.72 µM; CC50 (RPE cells): > 30 µM; cytotoxicity (RPE cells): without detectable cytotoxicity
CCCCOc1cc(C(=O)NCCN(CC)CC)c2ccccc2n1 [Dibucaine]	–	> 30	> 30	–	–	–	confirmed antiviral activity	SI (minimal selectivity index, CC50/EC50) (EV1 [8]): >15; EC50 (EV1 [8]; [15]): 2.05 µM; EC50 (EV1 [9]; Enterovirus B): 0.96 µM
O=C1[C@H](CC[C@H](O)c2ccc(F)cc2)[C@@H](c2ccc(O)cc2)N1c1ccc(F)cc1 [Ezetimibe]	confirmed antiviral activity	> 30	> 30	>333	–	0.09	–	SI (minimal selectivity index, CC50/EC50) (HIV-1; HIV-1, TZM-bl cells): >2; primary screen hit against HIV-1 (HIV-1; HIV-1, TZM-bl cells): anti-HIV-1 agents; validation of anti-HIV-1 hit (HIV-1; HIV-1, TZM-bl cells, validation experiment): confirmed; EC50 (HIV-1; Human immunodeficiency virus 1, TZM-bl, read-out: EC50 other): 13.2 µM; production of infectious virus particles (ZIKV FB-GWUH-2016 strain [3]; ZIKV, RPE cells): lowered production of infectious virus particles; screen hit against RVFV [2]: identified; CC50 (in vitro [10]): > 30 µM; cytotoxicity (RPE cells): without detectable cytotoxicity
CNCCC(Oc1ccc(C(F)(F)F)cc1)c1ccccc1 (centres unmarked) [Fluoxatine]	–	4.02	7.33	–	–	–	–	–
Nc1ccn([C@@H]2O[C@H](CO)[C@@H](O)C2(F)F)c(=O)n1 [Gemcitabine]	confirmed antiviral activity	> 30	> 30	23	0.92	0.07	confirmed antiviral activity	SI (minimal selectivity index, CC50/EC50) (EV1 [8]): >4; EC50 (EV1 [8]; [15]): 0.08 µM; EC50 (EV1 [9]; Enterovirus B): 6.96 µM; SI (minimal selectivity index, CC50/EC50) [11]: >29; EC50 ([11]; read-out: EC50 CTG): 0.25 µM; EC50 ([11]; read-out: EC50 CTxG): 1.02 µM; antiviral activity in repeat experiments [12]: confirmed antiviral activity; EC50 ([12]; Influenza A virus, H1N1|WSN, read-out: EC50 other): 0.89 µM; antiviral activity in repeat experiments (HSV-1 [13]): confirmed antiviral activity; SI (minimal selectivity index, CC50/EC50) (HSV-1 [14]; HSV-1, RPE cells): >500; EC50 (HSV-1 [14]; Human alphaherpesvirus 1, RPE, read-out: EC50 CTG): 0.05 µM; CC50 (RPE cells; human): 21.8 µM
CCN(CCO)CCCC(C)Nc1ccnc2cc(Cl)ccc12 (centres unmarked) [Hydroxychloroquine]	confirmed antiviral activity	> 30	> 30	>1	23	0.06	–	–
Cc1cccc(C)c1OCC(=O)N[C@@H](Cc1ccccc1)[C@@H](O)C[C@H](Cc1ccccc1)NC(=O)[C@H](C(C)C)N1CCCNC1=O [Lopinavir]	confirmed antiviral activity	> 30	> 30	>1	12	–	–	EC50 (ZIKV FB-GWUH-2016 strain [3]): 24.1 µM
